Laboratory results from article PMC3662534 (Molecular cancer therapeutics, 2009).
Entries after “also recorded” stand apart in the source; their conditions may differ. Positions of bridges follow the written chain, without caps; N, C: chain ends. Non-standard residues stand in square brackets, D forms with d. Residues, ends and D or L forms follow the SMILES beside them. *: point of attachment. DTPA = O=C(O)CN(CCN(CC(=O)O)CC(=O)O)CCN(CC(=O)O)CC(=O)*; dPen = CC(C)(S)[C@@H](N)C(=O)O

Tests used:
Hek293/MC4R/CCK2R cells = experiment: Cell fluorescence imaging of Cy5 labeled ligand binding and internalization; assay type: cell-based, human
In short: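 Live stable Hek293/MC4R/CCK2R cells on coverslips were held in a 37°C stage chamber. Cells were incubated with 0.8 nM Cy5-tagged heterobivalent ligand (15 sec, or 3 min in the legend) and rinsed with ligand-free medium. Images were taken immediately and 7 min later by CCD camera, with Cy5 excitation at 640 nm (20 nm bandpass) and emission at 690 nm (30 nm filter).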

[1] = tested on: Hek293 cells expressing MC4R and/or CCK2R; experiment: Cytotoxicity, celltiter-Glo luminescent cell viability assay; assay type: cell-based, human; conditions: 1 μM, dual receptor expressing (target) cells, 24 and 48 h
[2] = molecular target: human delta-opioid receptor (δOR) (Homo sapiens, UniProt P41143); conditions: saturation binding to δOR in CHO/MC4R/δOR cells
human delta-opioid receptor (δOR), sequence (P41143 whole entry): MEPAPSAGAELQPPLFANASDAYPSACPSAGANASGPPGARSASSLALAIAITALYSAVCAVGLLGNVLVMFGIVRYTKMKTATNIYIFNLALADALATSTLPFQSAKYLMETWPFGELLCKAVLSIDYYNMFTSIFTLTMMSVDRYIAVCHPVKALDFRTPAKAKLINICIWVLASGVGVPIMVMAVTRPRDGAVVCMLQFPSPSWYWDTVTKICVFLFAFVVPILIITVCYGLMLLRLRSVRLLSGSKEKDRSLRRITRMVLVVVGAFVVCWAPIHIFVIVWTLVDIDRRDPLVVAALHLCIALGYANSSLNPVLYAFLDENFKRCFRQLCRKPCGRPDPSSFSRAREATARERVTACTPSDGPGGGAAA

For “Ac-MSH7-PEGO-[Pro-Gly]3-Lys(Cy5)-PEGO-CCK6-NH2”, the “internalization of receptor/ligand complex” value (Hek293/MC4R/CCK2R cells; by 10 minutes, no significant loss of ligand on adding CCK ligand 50 μM) was “substantially internalized” and the “binding to the cell surface (Cy5 fluorescence)” value (Hek293/MC4R/CCK2R cells; immediately following incubation, 15 sec with 0.8 nM) was “significant binding to the cell surface”.
For cholecystokinin-8 [CCK], the cell viability [1] was “reduced viability; also recorded: toxicity”.
For `CC1(C)SSC[C@@H](C(=O)N[C@@H](Cc2ccccc2)C(=O)N[C@@H](CCCCNC(=O)CN(CCN(CCN(CC(=O)O)CC(=O)O)CC(=O)O)CC(=O)O)C(N)=O)NC(=O)[C@H](Cc2ccccc2)NC(=O)CNC(=O)[C@@H]1NC(=O)[C@@H](N)Cc1ccc(O)cc1` [Eu-DPLCE, H-Tyr-c[DPen-Gly-Phe-Cys]-Phe-Lys(Eu-(DTPA))-NH2] (H-Y[dPen]GFCFK(DTPA)-NH2; disulfide 2-5), the Bmax [2] was 24,000 ± 2,000 AFU.
